Activity calls are given as the source filed them. No cut-off for these calls is given here.
Tests used:
U-937 [1] = experiment: Induction of apoptosis in p53 null human U937 cells assessed as PARP-1 cleavage after 24 hrs by Western blot analysis; format: functional, cell-based
Outline: (§1)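 U937 cells exposed for 24 h. Lysates with protease/phosphatase inhibitors were separated by SDS-PAGE, transferred to PVDF and probed for PARP and cleaved caspase-3, with β-actin as loading control.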

U-937 [2] = experiment: Induction of apoptosis in p53 null human U937 cells at 4 uM after 24 hrs by annexin V-FITC/PI staining based flow cytometry; format: functional
Outline: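 Human U937 AML cells (p53 null) in RPMI 1640 with 10% FBS, 2 mM L-glutamine, penicillin/streptomycin, 37 °C, 5% CO2. Exposed 24 h to compound alone or with SAHA; vehicle DMSO < 0.1% v/v. Annexin V-FITC/PI staining and flow cytometry, reported as % Annexin V+ cells. Three independent experiments in triplicate; one representative shown. EC50 taken as concentration giving 50% Annexin V+ cells versus vehicle.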

MOLM-13 [3] = experiment: Induction of apoptosis in human MOLM13 cells harboring wild type p53/FLT3-ITD mutant at 1 uM after 24 hrs by annexin V-FITC/PI staining based flow cytometry; format: functional
Outline: (§2)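 Cells treated 24 h, single agents or SAHA+PL at 1:1 (each drug at the stated concentration). Annexin V-FITC/PI kit staining, then flow cytometry, reported as % Annexin V+ cells. Three independent experiments in triplicate, with data from one representative experiment. DMSO <0.1% vehicle control.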

MOLM-13 [4] = experiment: Induction of apoptosis in human MOLM13 cells harboring wild type p53/FLT3-ITD mutant at 2 uM after 24 hrs by annexin V-FITC/PI staining based flow cytometry; format: functional; outline: as §2
U-937 [5] = experiment: Induction of apoptosis in p53 null human U937 cells at 0.5 uM after 24 hrs by annexin V-FITC/PI staining based flow cytometry; format: functional; outline: as §2
U-937 [6] = experiment: Cytotoxicity against p53 null human U937 cells assessed as decrease in cell viability at 0.5 to 5 uM after 24 hrs by MTT assay; format: functional, cell-based
Outline: (§3)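 MCF-10A (DMEM/F12, 5% horse serum, hydrocortisone, cholera toxin, insulin, EGF) and U937 (RPMI 1640, 10% FBS) were exposed to 0.5–5 μM, alone or PL+SAHA 1:1, for 24 h. MTT 0.05 mg/mL, 3 h at 37 °C, DMSO solubilization, A570. Viability given as mean ± SD of four to six independent experiments. DMSO <0.1% vehicle control.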

[7] = Chemical stability of the compound in pH 7.4 phosphate buffer at 50 uM incubated up to 4 hrs in absence of GSH by HPLC analysis; format: physicochemical; conditions: pH 7.4, 4 h
Outline: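 Compound at 50 μM incubated with or without 5 mM GSH in phosphate buffer pH 7.4 at 37 °C for up to 4 h. Mixtures analysed by HPLC with water/0.1% formic acid/10% methanol versus 0.1% formic acid in acetonitrile, 0.5 mL/min, 10–80% B gradient over 18 min.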

U-937 [8] = experiment: Induction of DNA damage in p53 null human U937 cells assessed as decrease in Rad51 expression level by measuring ratio of Rad51 to beta-actin level at 2 uM after 24 hrs by Western blot analysis relative to control; format: functional
Outline: (§4)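 U937 cells treated 24 h, alone or PL+SAHA. Whole-cell lysates (protease/phosphatase inhibitors) immunoblotted for γH2AX, CHK1, RAD51, Bim and XIAP. Band densitometry normalised to β-actin, then expressed as fold change relative to the untreated control.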

U-937 [9] = experiment: Induction of apoptosis in p53 null human U937 cells assessed as caspase 3 cleavage at 2 uM after 24 hrs in presence of SAHA by Western blot analysis; format: functional, cell-based; outline: as §1
U-937 [10] = experiment: Induction of apoptosis in p53 null human U937 cells at 1 uM after 24 hrs in presence of SAHA by annexin V-FITC/PI staining based flow cytometry; format: functional; outline: as §2
U-937 [11] = experiment: Induction of apoptosis in p53 null human U937 cells at 4 uM after 24 hrs in presence of SAHA by annexin V-FITC/PI staining based flow cytometry; format: functional
MOLM-13 [12] = experiment: Induction of apoptosis in human MOLM13 cells harboring wild type p53/FLT3-ITD mutant at 1 uM after 24 hrs in presence of SAHA by annexin V-FITC/PI staining based flow cytometry; format: functional; outline: as §2
MOLM-13 [13] = experiment: Induction of apoptosis in human MOLM13 cells harboring wild type p53/FLT3-ITD mutant at 2 uM after 24 hrs in presence of SAHA by annexin V-FITC/PI staining based flow cytometry; format: functional; outline: as §2
[14] = Antiproliferative activity against human CMY cells after 72 hrs in presence of SAHA by MTT assay; format: functional, cell-based
Outline: (§5)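 AML cell lines grown in RPMI 1640 with 10% FBS (20% for MOLM-13), 2 mM L-glutamine and penicillin/streptomycin at 37 °C, 5% CO2. Ara-C-resistant HL-60 and CMK sublines came from stepwise cytarabine selection and were kept in 600 nM or 300 nM cytarabine respectively. Cells were treated 72 h. MTT 0.05 mg/mL, 3 h at 37 °C, DMSO solubilization, absorbance at 570 nm. IC50 given ± SEM.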

MOLM-13 [15] = experiment: Antiproliferative activity against human MOLM13 cells harboring wild type p53/FLT3-ITD mutant after 72 hrs in presence of SAHA by MTT assay; format: functional, cell-based; conditions: MOLM-13, 72 h; outline: as §5
HL-60 = experiment: Antiproliferative activity against Ara-C resistant human HL60 cells after 72 hrs in presence of SAHA by MTT assay; format: functional, cell-based; conditions: HL-60, 72 h; outline: as §5
U-937 [16] = experiment: Cytotoxicity against p53 null human U937 cells assessed as decrease in cell viability at 0.5 to 5 uM after 24 hrs in presence of SAHA by MTT assay; format: functional, cell-based; outline: as §3
U-937 [17] = experiment: Induction of apoptosis in p53 null human U937 cells at 2 uM preincubated with NAC for 3 hrs followed by compound addition measured after 24 hrs in presence of SAHA by annexin V-FITC/PI staining based flow cytometry; format: functional, cell-based
Outline: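 U937 cells preincubated 3 h with 3 mM NAC or vehicle and washed with PBS to remove excess NAC. Then drug alone or with SAHA for 24 h. Apoptosis scored as % Annexin V+ by Annexin V-FITC/PI flow cytometry; vehicle DMSO < 0.1% v/v.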

U-937 [18] = experiment: Induction of DNA damage in p53 null human U937 cells at 2 uM after 20 hrs in presence of SAHA by SYBR gold staining based alkaline comet assay; format: functional, cell-based
Outline: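 U937 cells treated 20 h with SAHA and PL alone or combined (16 h for hybrids). Alkaline single-cell gel electrophoresis, SYBR Gold staining, microscopy. Median % DNA in tail from 4 replicate gels ± s.e.m.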

U-937 [19] = experiment: Effect on SAHA-induced DNA damage in p53 null human U937 cells assessed as decrease in Rad51 expression level by measuring ratio of Rad51 to beta-actin level at 2 uM after 24 hrs by Western blot analysis relative to control; format: functional; outline: as §4
U-937 [20] = experiment: Effect on SAHA-induced apoptosis in p53 null human U937 cells assessed as decrease in XIAP expression level by measuring ratio of XIAP to beta-actin level at 2 uM after 24 hrs by Western blot analysis relative to control; format: functional; outline: as §4

For COc1cc(/C=C/C(=O)N2CCC=CC2=O)cc(OC)c1OCCCCCCC(=O)NO, which Activity (U-937 [1]) is on record?
Its Activity is “Dose-dependent effect”.

And the Activity (U-937 [2])?
The Activity was 88.5%.

And the Activity (MOLM-13 [3])?
Its Activity is 24.6%.

What about the Activity (MOLM-13 [4]) of the same molecule?
Its Activity is 65.9%.

And the Activity (U-937 [5])?
The Activity was “inactive”.

What about the Activity (U-937 [6]) of the same molecule?
The Activity was “Active”.

And the Stability [7]?
The Stability was “Stable”.

What about the Ratio (U-937 [8]) of the same molecule?
The Ratio was 0.9.

For COc1cc(/C=C/C(=O)N2CCC=CC2=O)cc(OC)c1OC [PIPLARTINE], which Activity (U-937 [9]) is on record?
Its Activity is “Active”.

What about the Activity (U-937 [10]) of the same molecule?
The Activity was 6.2%.

And the Activity (U-937 [11])?
The Activity was 81.1%.

And the Activity (MOLM-13 [12])?
Its Activity is 8%.

And the Activity (MOLM-13 [13])?
Its Activity is 53.6%.

What about the IC50 [14] of the same molecule?
The IC50 was 442 nM.

And the IC50 (MOLM-13 [15])?
The IC50 was 934 nM.

And the IC50 (HL-60)?
Its IC50 is 1130 nM.

And the Activity (U-937 [16])?
The Activity was “Active”.

And the Activity (U-937 [17])?
The Activity was “inactive”.

And the Activity (U-937 [18])?
The Activity was “Active”.

And the Ratio (U-937 [19])?
The Ratio was 0.9.

What about the Ratio (U-937 [20]) of the same molecule?
The Ratio was 0.6.
